{"source": "ChEMBL document CHEMBL1155241", "about": "“Investigation of N-aryl-3-alkylidenepyrrolinones as potential Niemann-Pick type C disease therapeutics” (2009)", "key": {"[1]": {"assay": "Inhibition of LDL endocytosis in NPC1 deficient chinese hamster CT60 cells assessed as ratio of DiI-labeled LDL level in treated to untreated control at 10 uM after 18 hrs by fluorimetry", "assay_type": "functional, Cricetulus griseus", "summary_of_the_method": "(§1)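 CT60 or 25RA cells incubated with compound together with DiI-labeled LDL, either 35 min (short) or 18 h (long). Uptake quantified as DiI fluorescence intensity per cell area and normalized to the mean of solvent (DMSO)-treated samples.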"}, "[2]": {"target": "T1, Sterol O-acyltransferase 1 (Cricetulus griseus) (UniProt Q60457)", "T1 sequence (whole entry)": "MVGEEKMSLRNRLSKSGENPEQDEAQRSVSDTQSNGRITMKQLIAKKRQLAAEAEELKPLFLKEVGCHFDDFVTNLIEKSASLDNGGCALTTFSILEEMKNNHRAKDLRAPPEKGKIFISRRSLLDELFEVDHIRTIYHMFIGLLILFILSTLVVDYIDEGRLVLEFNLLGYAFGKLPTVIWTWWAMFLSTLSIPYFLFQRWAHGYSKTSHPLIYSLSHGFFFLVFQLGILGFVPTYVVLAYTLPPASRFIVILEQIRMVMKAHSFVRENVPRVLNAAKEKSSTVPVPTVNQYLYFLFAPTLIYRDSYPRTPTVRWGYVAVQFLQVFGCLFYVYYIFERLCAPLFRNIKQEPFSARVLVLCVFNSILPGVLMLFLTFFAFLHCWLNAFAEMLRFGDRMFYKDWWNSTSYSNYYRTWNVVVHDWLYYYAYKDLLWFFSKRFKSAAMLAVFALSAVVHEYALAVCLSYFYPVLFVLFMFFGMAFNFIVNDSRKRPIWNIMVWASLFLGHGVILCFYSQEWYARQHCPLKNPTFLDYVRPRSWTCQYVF", "assay": "Increase in ACAT-induced cholesterol esterification in NPC1 deficient chinese hamster CT60 cells assessed as ratio of [14C]oleic acid incorporation in treated to untreated control at 10 uM", "assay_type": "cell-based", "summary_of_the_method": "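CT60 cells treated 18 h at 10 µM. ACAT esterification measured as incorporation of [14C]-oleic acid into cholesteryl-[14C]-oleate, normalized to cellular protein. Expressed relative to solvent-treated controls.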"}, "[3]": {"assay": "Inhibition of LDL endocytosis in NPC1 deficient chinese hamster CT60 cells assessed as ratio of DiI-labeled LDL level in treated to untreated control at 10 uM after 35 mins by fluorimetry", "assay_type": "functional, Cricetulus griseus", "summary_of_the_method": "as §1"}, "[4]": {"assay": "Reduction in cholesterol level in lysosomal storage organelles of NPC1 deficient chinese hamster CT43 cells at 10 uM by LSO compartment ratio assay", "assay_type": "functional, Cricetulus griseus", "parameters": "scale not given: the % may be the effect or the level left"}, "[5]": {"assay": "Reduction in cholesterol level in lysosomal storage organelles of NPC1 deficient chinese hamster CT60 cells at 10 uM by LSO compartment ratio assay", "assay_type": "functional, Cricetulus griseus", "parameters": "scale not given: the % may be the effect or the level left"}, "[6]": {"assay": "Inhibition of LDL endocytosis in NPC1 deficient chinese hamster cells assessed as ratio of DiI-labeled LDL level in treated to untreated control at 10 uM after 18 hrs by fluorimetry"}, "Cricetulus griseus [7]": {"species": "Cricetulus griseus", "assay": "Increase in cholesterol efflux in wild type chinese hamster 25RA cells with SCAP gene gain of function mutation at 10 uM after 18 hrs by [3H]cholesterol incorporation assay", "assay_type": "functional", "summary_of_the_method": "(§2)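 Cells labeled 24 h with 1 µCi/ml [3H]-cholesterol, then incubated 18 h with 10 µM compound. Efflux went to serum acceptors. Efflux is supernatant radioactivity divided by supernatant plus cell-monolayer radioactivity, compared with solvent-treated control cells.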"}, "Cricetulus griseus [8]": {"species": "Cricetulus griseus", "assay": "Increase in cholesterol efflux in chinese hamster TRVb1 cells expressing human transferrin receptor at 10 uM after 18 hrs by [3H]cholesterol incorporation assay", "assay_type": "functional", "summary_of_the_method": "as §2"}, "[9]": {"assay": "Inhibition of LDL endocytosis in wild type chinese hamster 25RA cells assessed as ratio of DiI-labeled LDL level in treated to untreated control at 10 uM after 35 mins by fluorimetry", "assay_type": "functional, Cricetulus griseus", "summary_of_the_method": "as §1"}, "CT60": {"system": "CT60", "assay": "Increase in cholesterol efflux in NPC1 deficient chinese hamster CT60 cells at 10 uM after 18 hrs by [3H]cholesterol incorporation assay", "assay_type": "functional, cell-based", "conditions": "Cricetulus griseus", "summary_of_the_method": "as §2"}, "[10]": {"assay": "Effect on cholesterol esters content in NPC1 deficient chinese hamster CT60 cells assessed as ratio of cholesteryl esters level in treated to untreated control at 10 uM by gas chromatography", "assay_type": "functional, Cricetulus griseus", "summary_of_the_method": "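CT60 cells exposed to 10 µM for 18 h alongside solvent (DMSO) controls. Total cellular cholesteryl ester measured by GC and expressed per µg cell protein. Reported relative to solvent-treated cells.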"}}, "note": "The source made the active and inactive calls. No cut-off for these calls is given here."}
{"molecule": "O=C(O)c1ccc(N2C(=O)/C(=C\\c3ccc(-c4ccc(Br)cc4)o3)C=C2c2ccccc2)cc1", "values": [{"measurement": "Ratio", "setting": "[1]", "result": 0.59}, {"measurement": "Ratio", "setting": "[2]", "result": 1.49}, {"measurement": "Ratio", "setting": "[3]", "result": 0.93}, {"measurement": "Activity", "setting": "[4]", "result": 80, "unit": "%"}, {"measurement": "Activity", "setting": "[5]", "result": 30, "unit": "%"}, {"measurement": "Ratio", "setting": "[6]", "result": 0.67}, {"measurement": "Activity", "setting": "Cricetulus griseus [7]", "result": "Active"}, {"measurement": "Activity", "setting": "Cricetulus griseus [8]", "result": "Active"}, {"measurement": "Ratio", "setting": "[9]", "result": 1.16}, {"measurement": "Activity", "setting": "CT60", "result": "Active"}, {"measurement": "Ratio", "setting": "[10]", "result": 1.05}]}
